Reference: ChEMBL document CHEMBL1649161, “Pharmacokinetics of EDP-420 after ascending single oral doses in healthy adult volunteers” (Antimicrob Agents Chemother, 2009)

Key:
[1] = Apparent volume of distribution in healthy human plasma at 200 mg, po administered as single dose measured after 120 hrs; type: ADME, organism-based
[2] = AUC (0 to last) in healthy human plasma at 1200 mg, po administered as single dose measured after 120 hrs; type: ADME, organism-based; set-up: dose 1200 mg, route oral, time 0 - last
Outline: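 Healthy adults (6 per dose group) received a single oral suspension after an 8-h fast, with food withheld 4 h. EDTA blood was drawn predose to 120 h. Plasma was protein-precipitated with ACN and assayed by LC-MS/MS (clarithromycin internal standard; range 1–1,000 ng/ml). AUC0-last was computed by linear-up/log-down trapezoid; AUC0-∞ added Clast/λz. Values are noncompartmental means.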

[3] = Tmax in healthy human plasma at 200 mg, po administered as single dose measured after 120 hrs; type: ADME, organism-based
Outline: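 Fasted healthy adults (n = 6 per group) took one oral suspension dose. Plasma was sampled from predose through 0.25–120 h postdose and measured by validated LC-MS/MS (lower limit 1 ng/ml). Tmax was read directly from observed concentration–time data using actual sampling times and reported as median with range.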

[4] = Half life in healthy human plasma at 400 mg, po administered as single dose measured after 120 hrs; type: ADME, organism-based
[5] = Renal clearance in healthy human at 100 mg, po administered as single dose measured after 48 hrs; type: ADME, organism-based, Kidney; conditions: in vivo, read-out: CL_renal (converted)
Outline: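 Healthy adults (6 active per dose) got a single oral suspension dose after an 8-h fast, with food withheld 4 h. Urine over 0–48 h in intervals and serial EDTA plasma were assayed by validated LC-MS/MS, with plasma calibration from 1 to 1,000 ng/ml. CLR = Ae0-48 (urine volume × concentration summed) divided by plasma AUC0-48.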

CC[C@H]1OC(=O)[C@H](C)C(=O)[C@H](C)[C@@H](O[C@@H]2O[C@H](C)C[C@H](N(C)C)[C@H]2O)[C@@]2(C)C[C@@H](C)/C(=N\C(C)=O)[C@H](C)[C@@H](OC/C(=N\OCc3ccc(-n4cccn4)nc3)CO2)[C@]1(C)O [MODITHROMYCIN]
Vd/F [1]: 589 L
AUC(0-t) at 120 h [2]: 37400 ng·h/mL
Tmax [3]: 2.5 h
half-life [4]: 15.8 h
CL renal at 48 h [5]: 46.3 mL/min
